Experimental data published in ChEMBL document CHEMBL1153905, “Functionalized 3-benzylidene-indolin-2-ones: inducers of NAD(P)H-quinone oxidoreductase 1 (NQO1) with antiproliferative activity” (Bioorg Med Chem, 2009).
Values belong to the molecule of their own block, whether it stands above or below them.

Legend:
[1] = target: NAD(P)H dehydrogenase [quinone] 1 (Mus musculus) (UniProt Q64669); assay: Induction of NQO1 activity in mouse Hepa-1c1c7 cells assessed as induction ratio at 5 uM after 48 hrs by MTT assay relative to control; assay type: cell-based
Chain of NAD(P)H dehydrogenase [quinone] 1 (Mus musculus) (Q64669 whole entry): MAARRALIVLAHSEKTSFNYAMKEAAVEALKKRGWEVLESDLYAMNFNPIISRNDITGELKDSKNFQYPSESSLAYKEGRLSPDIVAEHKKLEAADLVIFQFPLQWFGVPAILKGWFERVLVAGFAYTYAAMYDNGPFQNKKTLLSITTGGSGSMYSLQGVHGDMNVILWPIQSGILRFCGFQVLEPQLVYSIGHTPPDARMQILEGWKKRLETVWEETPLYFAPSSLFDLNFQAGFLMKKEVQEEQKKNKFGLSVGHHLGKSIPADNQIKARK
Method in brief: (§1)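 Hepa1c1c7 cells, 10,000 per well, 24 h, were then treated 48 h (DMSO ≤0.5%). Digitonin/EDTA lysates were assayed for menadione-dependent MTT-formazan formation using a G6P/G6PDH NADPH-generating mix with FAD at pH 7.4. The reaction ran 5 min, was stopped with dicoumarol, and read at A590. Degree of induction = (A test − blank)/(A control − blank). Ratios were read off the induction–concentration plot at the EROD test concentration.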

[2] = Cytotoxicity against mouse Hepa-1c1c7 cells after 48 hrs by MTT assay; assay type: cell-based; conditions: hepa-1c1c7, 48 h
Method in brief: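 Murine hepatoma cells in α-MEM with 10% heat- and charcoal-treated fetal calf serum, passages 6–17; MTT read-out as for the cancer lines but with 48 h compound exposure. Highest concentration tested 25 µM. IC50 from survival-versus-concentration curve; mean and SD, n = 3.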

CYP1A1 [3] = target: T1, CYP1A1 (Mus musculus, UniProt P00184); assay: Induction of CYP1A1 activity in mouse Hepa-1c1c7 cells assessed as induction ratio at 5 uM after 48 hrs by EROD assay relative to control; assay type: ADME, cell-based
T1 sequence (P00184 whole entry): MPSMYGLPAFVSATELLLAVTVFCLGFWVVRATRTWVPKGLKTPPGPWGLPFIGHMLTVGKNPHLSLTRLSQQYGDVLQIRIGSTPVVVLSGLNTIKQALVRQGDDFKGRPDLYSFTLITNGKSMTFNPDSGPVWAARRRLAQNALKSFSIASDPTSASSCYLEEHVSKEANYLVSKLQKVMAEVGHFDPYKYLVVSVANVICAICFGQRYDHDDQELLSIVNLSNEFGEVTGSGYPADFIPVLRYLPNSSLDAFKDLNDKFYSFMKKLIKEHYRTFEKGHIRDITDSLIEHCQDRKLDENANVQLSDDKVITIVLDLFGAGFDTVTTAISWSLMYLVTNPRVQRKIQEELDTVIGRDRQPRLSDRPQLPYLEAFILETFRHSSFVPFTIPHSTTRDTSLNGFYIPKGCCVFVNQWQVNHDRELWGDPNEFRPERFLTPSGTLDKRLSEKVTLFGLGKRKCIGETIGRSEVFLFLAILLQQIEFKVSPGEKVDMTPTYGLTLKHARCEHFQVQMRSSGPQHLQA
Method in brief: (§2)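 Hepa1c1c7 cells were seeded at 10,000 per well and grown 24 h. They were then exposed 48 h to compound (final DMSO 0.5% v/v) at about 4 × the NQO1 CD. After a PBS wash, cells got 5 µM 7-ethoxyresorufin plus 2 mM salicylamide in medium, 37 °C, 40 min. Resorufin was read at ex 530/em 590 nm, corrected for compound fluorescence. Ratio = (F treated − blank)/(F DMSO control − blank); mean ± SD, n = 3.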

CYP1A1 [4] = target: T1, CYP1A1; assay: Induction of CYP1A1 activity in mouse Hepa-1c1c7 cells assessed as induction ratio at 2.5 uM after 48 hrs by EROD assay relative to control; assay type: ADME, cell-based; method in brief: as §2
[5] = target: NAD(P)H dehydrogenase [quinone] 1 (Mus musculus) (UniProt Q64669); assay: Induction of NQO1 activity in mouse Hepa-1c1c7 cells assessed as induction ratio at 2.5 uM after 48 hrs by MTT assay relative to control; assay type: cell-based; method in brief: as §1
CYP1A1 [6] = target: T1, CYP1A1; assay: Induction of CYP1A1 activity in mouse Hepa-1c1c7 cells assessed as induction ratio at 20 uM after 48 hrs by EROD assay relative to control; assay type: ADME, cell-based; method in brief: as §2
[7] = target: NAD(P)H dehydrogenase [quinone] 1 (Mus musculus) (UniProt Q64669); assay: Induction of NQO1 activity in mouse Hepa-1c1c7 cells assessed as induction ratio at 20 uM after 48 hrs by MTT assay relative to control; assay type: cell-based; method in brief: as §1
[8] = target: NAD(P)H dehydrogenase [quinone] 1 (Mus musculus) (UniProt Q64669); assay: Induction of NQO1 activity in mouse Hepa-1c1c7 cells assessed as induction ratio at 0.5 uM after 48 hrs by MTT assay relative to control; assay type: cell-based; method in brief: as §1
CYP1A1 [9] = target: T1, CYP1A1; assay: Induction of CYP1A1 activity in mouse Hepa-1c1c7 cells assessed as induction ratio at 0.5 uM after 48 hrs by EROD assay relative to control; assay type: ADME, cell-based
Method in brief: (§3)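 About 10,000 Hepa1c1c7 cells/well cultured 24 h, then compound (0.5% DMSO final) for 48 h, at roughly 4 × the concentration doubling NQO1 activity. After PBS wash, cells given 5 µM 7-ethoxyresorufin plus 2 mM salicylamide, 37 °C, 40 min; resorufin fluorescence ex 530/em 590 nm, corrected for compound fluorescence. Ratio = (treated − blank)/(DMSO control − blank); mean ± SD, n = 3.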

[10] = target: NAD(P)H dehydrogenase [quinone] 1 (Mus musculus) (UniProt Q64669); assay: Induction of NQO1 activity in mouse Hepa-1c1c7 cells assessed as induction ratio at 1 uM after 48 hrs by MTT assay relative to control; assay type: cell-based; method in brief: as §1
CYP1A1 [11] = target: T1, CYP1A1; assay: Induction of CYP1A1 activity in mouse Hepa-1c1c7 cells assessed as induction ratio at 1 uM after 48 hrs by EROD assay relative to control; assay type: ADME, cell-based; method in brief: as §3
[12] = target: NAD(P)H dehydrogenase [quinone] 1 (Mus musculus) (UniProt Q64669); assay: Induction of NQO1 activity in mouse Hepa-1c1c7 cells assessed as induction ratio at 7.5 uM after 48 hrs by MTT assay relative to control; assay type: cell-based; method in brief: as §1
CYP1A1 [13] = target: T1, CYP1A1; assay: Induction of CYP1A1 activity in mouse Hepa-1c1c7 cells assessed as induction ratio at 7.5 uM after 48 hrs by EROD assay relative to control; assay type: ADME, cell-based; method in brief: as §2

Structure (SMILES): O=C1Nc2ccccc2/C1=C\c1ccccc1
Ratio [1]: 5.13
IC50 [2]: > 25 µM
fold induction at 48 h, 5 µM (CYP1A1 [3]): 1.01

Structure (SMILES): O=C1Nc2ccccc2/C1=C\c1ccc(F)cc1Cl
fold induction at 48 h, 2.5 µM (CYP1A1 [4]): 1.2
Ratio [5]: 3.52
IC50 [2]: > 25 µM

Structure (SMILES): Cc1ccccc1/C=C1/C(=O)Nc2ccccc21
Ratio [1]: 4.45
IC50 [2]: > 25 µM
fold induction at 48 h, 5 µM (CYP1A1 [3]): 1.66

Structure (SMILES): O=C1Nc2ccccc2/C1=C\c1ccc(F)cc1
fold induction at 48 h, 20 µM (CYP1A1 [6]): 1.64
Ratio [7]: 5.69
IC50 [2]: > 25 µM

Structure (SMILES): COc1cccc(/C=C2/C(=O)N(C)c3ccccc32)c1
Ratio [1]: 4.78
IC50 [2]: > 25 µM
fold induction at 48 h, 5 µM (CYP1A1 [3]): 1.18

Structure (SMILES): Cc1ccc(CC2C(=O)Nc3ccccc32)cc1 (configuration not stated)
IC50 [2]: > 25 µM

Structure (SMILES): COc1cccc(CC2C(=O)Nc3ccccc32)c1 (configuration not stated)
fold induction at 48 h, 20 µM (CYP1A1 [6]): 1.78
Ratio [7]: 2.23
IC50 [2]: > 25 µM

Structure (SMILES): O=C1Nc2ccccc2/C1=C\c1ccc2ccccc2c1
fold induction at 48 h, 2.5 µM (CYP1A1 [4]): 1.06
Ratio [5]: 4.61
IC50 [2]: > 25 µM

The next lines start with results.

fold induction at 48 h, 2.5 µM (CYP1A1 [4]): 1.06
Ratio [5]: 3.67
Structure (SMILES): O=C1Nc2ccccc2/C1=C\c1ccc(Cl)cc1
IC50 [2]: 6.7 µM

Ratio [8]: 4.1
fold induction at 48 h, 0.5 µM (CYP1A1 [9]): 2.05
Structure (SMILES): COc1ccc(/C=C2/C(=O)Nc3cc(F)ccc32)cc1O
IC50 [2]: 15.6 µM

Ratio [8]: 3.13
fold induction at 48 h, 0.5 µM (CYP1A1 [9]): 2.66
Structure (SMILES): COc1ccc(/C=C2/C(=O)Nc3ccccc32)cc1O
IC50 [2]: 11.9 µM

Ratio [10]: 4.03
fold induction at 48 h, 1 µM (CYP1A1 [11]): 2.48
Structure (SMILES): COc1ccccc1/C=C1/C(=O)Nc2ccccc21
IC50 [2]: > 25 µM

Ratio [10]: 3.21
fold induction at 48 h, 1 µM (CYP1A1 [11]): 1.25
Structure (SMILES): COc1cccc(/C=C2/C(=O)Nc3cc(F)ccc32)c1
IC50 [2]: 9.8 µM

Ratio [12]: 4.19
fold induction at 48 h, 7.5 µM (CYP1A1 [13]): 1.11
Structure (SMILES): O=C1Nc2ccccc2/C1=C\c1cccc(F)c1
IC50 [2]: > 25 µM

fold induction at 48 h, 20 µM (CYP1A1 [6]): 1.04
Ratio [7]: 3.82
Structure (SMILES): O=C1Nc2ccccc2/C1=C\c1cc(O)cc(O)c1
IC50 [2]: > 25 µM

Ratio [1]: 4
fold induction at 48 h, 5 µM (CYP1A1 [3]): 1.32
Structure (SMILES): COc1cc(/C=C2/C(=O)Nc3ccccc32)ccc1O
IC50 [2]: 14.6 µM

Ratio [12]: 4.21
fold induction at 48 h, 7.5 µM (CYP1A1 [13]): 1.38
Structure (SMILES): COc1ccc(/C=C2\Nc3ccccc3C2=O)cc1O
IC50 [2]: > 25 µM

Ratio [10]: 5.09
fold induction at 48 h, 1 µM (CYP1A1 [11]): 2.33
Structure (SMILES): COc1ccc(/C=C2/C(=O)Nc3cc(Cl)ccc32)cc1O
IC50 [2]: > 25 µM
